Data set [1] concerns KB. The data set is described as follows: Cytotoxicity against human KB cells. The data set is classed as functional, cell-based.
Data set [2] relates to Col2. The data set is described as follows: Growth inhibition of human Col2 cells implanted at subcutaneous compartment of athymic NCr nu/nu mouse at 25 mg/kg, ip administered once daily after 3 to 6 days of fiber implantation measured on day 7 by hollow fiber assay. In kind it is functional. Particulars: Col2, sc, read-out: GI. The method, boiled down: (§1)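 Hollow fibers carrying KB (7.5 × 10⁵ cells/mL), Col-2 (10⁶ cells/mL) or hTERT-RPE1 (2.5 × 10⁶ cells/mL) cells were implanted i.p. and s.c. in female athymic NCr nu/nu mice. Compound was coprecipitated with PVP (MW 360 000) and dissolved in PBS. Doses of 6.25, 12.5 or 25 mg/kg were given i.p. once daily on days 3–6 after implantation. Fiber cell growth inhibition was measured.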

Data set [3] has as its system Mus musculus. The data set is described as follows: Toxicity in athymic NCr nu/nu mouse implanted with human KB cells at intraperitoneal compartment assessed as body weight loss at 25 mg/kg, ip administered once daily after 3 to 6 days of fiber implantation measured on day 7 by hollow fiber assay. In kind it is organism-based. On the set-up: dose 25 mg/kg, route intraperitoneal. The note with it: in vivo. A digest of the protocol: (§2)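 Female athymic NCr nu/nu mice carried i.p. and s.c. hollow fibers with KB, Col-2 or hTERT-RPE1 cells. They received the PVP-coprecipitated compound in PBS at 6.25, 12.5 or 25 mg/kg i.p. once daily on days 3–6 after implantation. Toxicity was followed as body weight, recorded daily.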

Data set [4] in a line: Growth inhibition of human telomerase […] RPE1 cells implanted at intraperitoneal compartment of athymic NCr nu/nu mouse at 25 mg/kg, ip administered once daily after 3 to 6 days of fiber implantation measured on day 7 by hollow fiber assay. The data set is classed as functional, TERT-RPE1. The note with it: RPE-1, ip, read-out: GI. The method, boiled down:
as §1

In data set [5] the test system is Mus musculus. The experiment in a line: Toxicity in athymic NCr nu/nu mouse implanted with human telomerase […] RPE1 cells at subcutaneous compartment assessed as body weight loss at 25 mg/kg, ip administered once daily after 3 to 6 days of fiber implantation measured on day 7 by hollow fiber assay. The data set is classed as organism-based. On the set-up: dose 25 mg/kg. The note with it: in vivo, sc. A digest of the protocol: as §2

For data set [6], the system named is Col2. The data set is described as follows: Growth inhibition of human Col2 cells implanted at intraperitoneal compartment of athymic NCr nu/nu mouse at 25 mg/kg, ip administered once daily after 3 to 6 days of fiber implantation measured on day 7 by hollow fiber assay. The data set is classed as functional. Particulars: read-out: GI. A digest of the protocol:
as §1

Data set [7] concerns KB. The data set is described as follows: Growth inhibition of human KB cells implanted at intraperitoneal compartment of athymic NCr nu/nu mouse at 25 mg/kg, ip administered once daily after 3 to 6 days of fiber implantation measured on day 7 by hollow fiber assay. In kind it is functional. Particulars: read-out: GI. The method, boiled down:
as §1

Data set [8] concerns Mus musculus. The data set is described as follows: Toxicity in athymic NCr nu/nu mouse implanted with human telomerase […] RPE1 cells at intraperitoneal compartment assessed as body weight loss at 25 mg/kg, ip administered once daily after 3 to 6 days of fiber implantation measured on day 7 by hollow fiber assay. Set-up: dose 25 mg/kg, route intraperitoneal. The data set is classed as organism-based. Particulars: in vivo. A digest of the protocol: as §2

Data set [9] deals with Mus musculus. The experiment in a line: Toxicity in athymic NCr nu/nu mouse implanted with human KB cells at subcutaneous compartment assessed as body weight loss at 25 mg/kg, ip administered once daily after 3 to 6 days of fiber implantation measured on day 7 by hollow fiber assay. In kind it is organism-based. Set-up: dose 25 mg/kg. Particulars: in vivo, sc. A digest of the protocol: as §2

In data set [10] the test system is LNCaP. The data set is described as follows: Cytotoxicity against human LNCAP cells. The data set is classed as functional, cell-based.
For data set [11], the system named is Mus musculus. The experiment in a line: Toxicity in athymic NCr nu/nu mouse implanted with human Col2 cells at subcutaneous compartment assessed as body weight loss at 25 mg/kg, ip administered once daily after 3 to 6 days of fiber implantation measured on day 7 by hollow fiber assay. Set-up: dose 25 mg/kg. The data set is classed as organism-based. Particulars: in vivo, sc. A digest of the protocol: as §2

The test system of data set [12] is Col2. The experiment in a line: Cytotoxicity against human Col2 cells. The data set is classed as functional, cell-based.
Data set [13] has as its system Mus musculus. The data set is described as follows: Toxicity in athymic NCr nu/nu mouse implanted with human Col2 cells at intraperitoneal compartment assessed as body weight loss at 25 mg/kg, ip administered once daily after 3 to 6 days of fiber implantation measured on day 7 by hollow fiber assay. The data set is classed as organism-based. Set-up: dose 25 mg/kg, route intraperitoneal. Particulars: in vivo. The method, boiled down: as §2

Data set [14] relates to KB. The data set is described as follows: Growth inhibition of human KB cells implanted at subcutaneous compartment of athymic NCr nu/nu mouse at 25 mg/kg, ip administered once daily after 3 to 6 days of fiber implantation measured on day 7 by hollow fiber assay. The data set is classed as functional. The note with it: sc, read-out: GI. The method, boiled down: as §1
Data set [15] is described as follows: Growth inhibition of human telomerase […] RPE1 cells implanted at subcutaneous compartment of athymic NCr nu/nu mouse at 25 mg/kg, ip administered once daily after 3 to 6 days of fiber implantation measured on day 7 by hollow fiber assay. The data set is classed as functional, TERT-RPE1. Particulars: RPE-1, sc, read-out: GI. A digest of the protocol: as §1

Values after ≈ are worked out from the molar mass of the structure shown. Active and inactive are the calls of the source. The calls are words filed in the database; no cut-off is given here.

Molecule `COc1ccc2c(c1)O[C@@H]1c3ccc(O)cc3OC[C@H]21` yielded an EC50 in [1] of 2.4 µg/mL (≈ 8.88 µM).

As to `COc1ccc(-c2coc3cc(O)ccc3c2=O)cc1`, in data set [1], the outcome was inactive.

Regarding `Oc1ccc2c(c1)OC[C@@H]1c3cc4c(cc3O[C@H]21)OCO4`, the outcome in [1] was inactive.

As for `COc1c(O)cc(C/C=C/c2ccccc2)c(OC)c1O` [MACHARISTOL], the inhibition in vivo at 25 mg/kg in data set [2] turned out to be 35%; in data set [4], 31%; in data set [6], 35%; in [7] it was 23%; in data set [14], 0%; in data set [15], 45%. Moreover, the EC50 amounted to 1.7 µg/mL (≈ 5.94 µM) in data set [1], 2.4 µg/mL (≈ 8.38 µM) in [10] and 3 µg/mL (≈ 10.5 µM) in data set [12]. In addition, the Activity entry in data set [3], in data set [5], in data set [8], in data set [9], in [11] and in data set [13] was “Non-toxic” in each case.

Broadly, the EC50 is the concentration needed to bring the measured effect to its halfway point.

Source of the values: ChEMBL document CHEMBL1156385, “Macharistol, a new cytotoxic cinnamylphenol from the stems of Machaerium aristulatum” (J Nat Prod, 2001).
